Experimental findings from ChEMBL document CHEMBL1126060, “Spiropiperidines as high-affinity, selective sigma ligands” (J Med Chem, 1992) are described below.

Molecules are shown by their SMILES.

Sequence of D(2) dopamine receptor (P61169 whole entry): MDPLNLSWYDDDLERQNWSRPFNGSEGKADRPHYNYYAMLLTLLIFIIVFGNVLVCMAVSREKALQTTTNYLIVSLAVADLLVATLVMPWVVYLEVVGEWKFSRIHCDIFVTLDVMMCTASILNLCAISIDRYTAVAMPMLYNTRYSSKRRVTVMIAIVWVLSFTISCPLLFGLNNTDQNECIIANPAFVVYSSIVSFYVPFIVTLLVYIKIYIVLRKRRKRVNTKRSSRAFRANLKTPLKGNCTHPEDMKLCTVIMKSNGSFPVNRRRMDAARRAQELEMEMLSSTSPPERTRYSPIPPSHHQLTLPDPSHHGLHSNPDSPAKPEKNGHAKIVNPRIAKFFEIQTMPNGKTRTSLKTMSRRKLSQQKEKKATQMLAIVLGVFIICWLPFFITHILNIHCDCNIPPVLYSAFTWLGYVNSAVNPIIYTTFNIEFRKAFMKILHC

The target of the assay is D(2) dopamine receptor (Rattus norvegicus, UniProt P61169). As to the kind of experiment: In vitro for the binding affinity against dopamine receptor D2 by using [3H](-)-sulpiride as radioligand in rat striatum. Type of assay: tissue-based. The essentials:
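Displacement of [³H]-(-)-sulpiride from rat striatal homogenates. Values are reported as -log₁₀(IC₅₀), the mean of two to three independent determinations. Values without error limits are the mean of two independent experiments.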
As for `c1ccc2c(c1)CCC21CCN(CC2CCCCC2)CC1`, the IC50 was 6.61 µM.

Compound `c1ccc2c(c1)CCCC21CCN(CC2CCCCC2)CC1` gave an IC50 of 1.95 µM. Under `CCCCCCN1CCC2(CCCc3ccccc32)CC1` stands 2.04 µM. Under `COc1ccc(CN2CCC3(CCCc4ccccc43)CC2)cc1` stands 0.12 µM. Then `Cc1ccc(CN2CCC3(CCCc4ccccc43)CC2)cc1`, with 0.174 µM; and `CCCCN1CCC2(CCCCc3ccccc32)CC1`, with 2.51 µM. In turn, `c1ccc(CN2CCC3(CCCCc4ccccc43)CC2)cc1` had an IC50 of 3.72 µM. Then `CCCCCCN1CCC2(CCc3ccccc32)CC1`, with 5.5 µM; and `COc1ccc(CN2CCC3(CCc4ccccc43)CC2)cc1`, with 0.617 µM; and `CCCCN1CCC2(CCc3ccccc32)CC1`, with 3.98 µM. Under `CCCCN1CCC2(CCCc3ccccc32)CC1` stands 11 µM; under `CC(C)=CCN1CCC2(CCc3ccccc32)CC1`, 17 µM; under `c1ccc(CN2CCC3(CCc4ccccc43)CC2)cc1`, 0.891 µM.

In turn, `CC(C)=CCN1CCC2(CCCc3ccccc32)CC1` had an IC50 of 5.5 µM. Against the preceding compound, the IC50 is about 6.2-fold higher.
